This passage reports cytotoxicity results from ChEMBL document CHEMBL4513216, “Probing the Open Global Health Chemical Diversity Library for Multistage-Active Starting Points for Next-Generation Antimalarials” (ACS Infect Dis, 2020).

This series is described as follows: Toxicity liver stage against HepG2, at 10uM. The arrangement: test concentration 10 uM, cell line HepG2-A16-CD81EGFP. The series is classed as cell-based. The settings on record: human, HepG2-A16-CD81EGFP cells; read-out: INHIBITION
The method in brief:
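Uninfected HepG2-A16-CD81EGFP cells, 3 × 10^3 per well, 1536-well, plated on prespotted compound at 10 μM final, parasite-free screening media added to match infected plates; puromycin 10 μM positive, DMSO 0.5% negative; run in parallel with 48 h PbLuc assay at 37 °C, 5% CO2; viability by CellTiter-Glo luminescence, normalized to controls.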
`Fc1cnc(N2CCOC3(CCN(Cc4cccs4)CC3)C2)nc1`: the cytotoxicity at 10 µM stood at 0.73%. `COCc1cnc2n1CCN(C(=O)C1=CCCC1)C2C` (stereo not drawn): the cytotoxicity at 10 µM was 2.75%. Regarding `CN(C)CC1CN(Cc2ccc3c(c2)OCO3)Cc2nccn2C1` (stereo not drawn), the cytotoxicity at 10 µM is -0.362%. For the compound `Cc1nsc(NC(=O)NC2CCCOC2)n1` (stereo not drawn), the cytotoxicity at 10 µM worked out at 16%.

As for `Cc1nc(CN2CCc3nn(C(C)C)c(=O)cc3C2)oc1C`, the cytotoxicity at 10 µM was -7.52%. As for `Cc1ccccc1CN1CCC2(CCCN2C(=O)C(C)C)CC1`, the cytotoxicity at 10 µM came to 11.7%. The same measure for `CSCC(=O)N(Cc1ccccn1)Cc1ccccc1C`: 7.79%; for `COCc1cc(NCc2cc(F)ccc2F)n2nccc2n1`: -2.32%; for `CC(=O)c1c(C)nn(CC(=O)N2Cc3cnc(CC(C)C)nc3C2)c1C`: 3.75%. The same measure for `CN(CC(C)(CO)CO)C(=O)Nc1cc(F)cc(F)c1`: 0.669%; for `CN(C)C(=O)CCC(=O)NCc1cccnc1-n1cnc2ccccc21`: -3.97%; for `O=C(NCc1cn2c(n1)CN(Cc1cccnc1)CC2)C1CCC1`: 6.76%. `CC(C)c1cc(NCC(O)CO)n2nccc2n1` (stereo not drawn): the cytotoxicity at 10 µM is -24.8%. For the compound `CCc1cc(N2CCC(NC3CCOCC3)CC2)nc(N(C)C)n1`, the cytotoxicity at 10 µM was -14.5%. Regarding `CC(NC(=O)NCCCc1n[nH]c(N)c1C#N)c1ccccc1F` (stereo not drawn), the cytotoxicity at 10 µM is -3.6%. As for `CC(C)(C)C1CCC(NCCN2CCOCC2)CC1` (stereo not drawn), the cytotoxicity at 10 µM amounted to 0.741%.

For the compound `CCc1nc2n(n1)CC(NCc1cnc(-c3ccccc3)nc1)CC2` (stereo not drawn), the cytotoxicity at 10 µM was 0.702%. As to `CCc1noc(CN2CCCN(C(N)=O)CC2)n1`, the cytotoxicity at 10 µM was -4.12%. Take `COC(=O)CCCNC(=O)N1CCc2c(F)ccc(F)c2C1`: the cytotoxicity at 10 µM was -11.2%. As to `CC(C)c1noc(C(C)N2CCN(Cc3ccco3)CC2)n1` (stereo not drawn), the cytotoxicity at 10 µM was -7.67%. The same measure for `CCOc1ccc(C(=O)NCCCNc2ncccn2)cc1`: 11.5%; for `COC(=O)C(NC(=O)c1cc(C)ccc1C)c1cccnc1` (stereo not drawn): -39.7%.

Turning to `Cn1cccc1CN1CCC2(CC1)CN(c1ncccn1)CCO2`, the cytotoxicity at 10 µM was -4%. Then `CC(CN1CCOCC1)NCC1CCN(c2cnn(C)c(=O)c2)CC1` (stereo not drawn), with -9.93%; and `COc1ccc2c(ccn2CCC(=O)NCc2ccc(C(=O)O)cc2)c1`, with 2.25%; and `OCCN1CCC(F)(F)C2(CCN(c3cccnc3)C2)C1` (stereo not drawn), with -94.7%. `CCS(=O)(=O)CCNCc1cc(O)c2cc(C)cc(C)c2n1`: the cytotoxicity at 10 µM was determined as 1.36%. On to `CCc1c(C)[nH]c(C(C)(N)CC)nc1=O` (stereo not drawn), for which the cytotoxicity at 10 µM was -4.04%. With `CC(C)c1csc(C2CCCN(C(=O)c3ncccn3)C2)n1` (stereo not drawn), the cytotoxicity at 10 µM was 6.3%. As for `CN1CCN(Cc2nnc(C3CCN(C4CCCCC4)CC3)n2C)CC1`, the cytotoxicity at 10 µM amounted to 3.18%.

Consider `Cc1cc(F)cc(S(=O)(=O)NCCCN2CCC(O)CC2)c1`, for which the cytotoxicity at 10 µM is -20.1%. Regarding `CC1(C(=O)N2CCOCC2)CN(Cc2ccccn2)CCO1` (stereo not drawn), the cytotoxicity at 10 µM was found to be 2.86%. Then `COC(=O)c1ccc(NCc2csc(C)n2)cc1Cl`, with -5.08%. Then `Cc1cc(C)cc(C2(C(=O)NCC(C)CN3CCCC3=O)CC2)c1` (stereo not drawn), with 1.42%; and `CC(=O)N1CCOCC(Cc2ccc3c(ccn3C(C)=O)c2)C1` (stereo not drawn), with 1.64%; and `CC(C#N)CN(C)Cc1ccc(Cl)c2cccnc12` (stereo not drawn), with -40.4%.

Consider `Cc1cnn(CC2CCCCN2C(=O)c2sccc2C#N)c1` (stereo not drawn), for which the cytotoxicity at 10 µM is 0.185%. For the compound `COCC1CN(c2ncccn2)Cc2cnn(CC3CC3)c21` (stereo not drawn), the cytotoxicity at 10 µM is 6.68%. The same measure for `Cc1cc(F)cc2c(NCC(C)(C)C(N)=O)c(C#N)cnc12`: -3.25%; for `Cn1cc(NC(=O)N2CCCC2c2ccccn2)ccc1=O` (stereo not drawn): -3.83%; for `O=C(N1CCCC1)N1CCC2(CC1)C(=O)N(CC1CC1)c1ccccc12`: 7.15%. Then `COc1ccccc1OCCCc1cncc(C(N)=O)c1`, with -115%; and `CCOc1cc(CNC(=O)c2cnn(CC)c2C(F)(F)F)ccn1`, with 16.8%. Then `Cc1cnc(CN2CCC(N(C)Cc3noc(C4CC4)n3)C2)o1` (stereo not drawn), with -12.6%. For `Cc1ccc(C(=O)N2CCN(CC(C)O)CC2)cc1S(C)(=O)=O` (stereo not drawn), the cytotoxicity at 10 µM is -2.96%. Take `Cc1cc(CN2C[C@@H](C)[C@@]3(CCN(CC(=O)N(C)C)C3=O)C2)oc1C`: the cytotoxicity at 10 µM came out at 9.94%.

`CS(=O)(=O)N[C@@H]1CN(C(=O)c2ccccn2)[C@@H]2CCCO[C@@H]21`: the cytotoxicity at 10 µM was found to be 4.3%.

For the compound `Cc1nc(CNC(=O)Nc2ccc3c(c2)CCCC(=O)N3)sc1C`, the cytotoxicity at 10 µM worked out at 5.06%.

`COCC1c2nnn(CC3CC3)c2CCN1Cc1ccncc1` (stereo not drawn): the cytotoxicity at 10 µM worked out at 3.37%.

`CC(NC(=O)NCCOc1ccc(F)c(F)c1)c1nncn1C` (stereo not drawn): the cytotoxicity at 10 µM was -0.192%. Take `Cn1cc(S(=O)(=O)N2CCCC2Cn2ccnc2)cc1C(N)=O` (stereo not drawn): the cytotoxicity at 10 µM was found to be 2.8%. In the case of `CC(=O)NCCNC(=O)CN1CCOC(Cn2cccn2)C1` (stereo not drawn), the cytotoxicity at 10 µM is -7.6%. The same measure for `CSc1nccc(N2CCC(=O)N(CC3CC3)C(C(C)C)C2)n1` (stereo not drawn): -2.02%; for `O=C(NCC1CCOC1)c1cc(-c2cccc(Cl)c2)on1` (stereo not drawn): -8.75%. For `COc1ccc(CCN2CCc3c(nc(C4CC4)n3C)C2)cc1`, the cytotoxicity at 10 µM was -0.729%. Regarding `CN(C)Cc1noc2c1CN(C(=O)c1ccncc1)CC2`, the cytotoxicity at 10 µM is -1.28%. Regarding `Cc1nn(C)c2ncc(CN3CCN(Cc4ccco4)CC3)cc12`, the cytotoxicity at 10 µM turned out to be 0.243%. For `O=C(C1CC(c2cccc(F)c2)=NO1)N1CCc2ccccc21` (stereo not drawn), the cytotoxicity at 10 µM turned out to be 2.46%. In the case of `O=C(c1c[nH]cn1)N1CCOCC2(C1)CN(c1ccccc1)C(=O)CO2` (stereo not drawn), the cytotoxicity at 10 µM was -7.27%.

For `Cc1ccccc1OC1CCN(CC(=O)Nc2cn(C)nc2C)CC1`, the cytotoxicity at 10 µM was -0.0825%. Turning to `CC(=O)Nc1ccc(Cl)c(C(=O)N(C)C(C)c2ccon2)c1` (stereo not drawn), the cytotoxicity at 10 µM is -48.7%.

Turning to `CN1CCCN(C(=O)NCCNc2ncccn2)CC1`, the cytotoxicity at 10 µM was -16.7%. The same measure for `COc1ccc(-c2cc3cccn(CC(=O)N4CCOCC4)c-3n2)cc1`: -7.26%. On to `COc1cccc(-c2nc(CNCc3cccnc3)cs2)c1`, for which the cytotoxicity at 10 µM is -9.37%.

For `COc1ncnc(N)c1CNCCc1ccccc1`, the cytotoxicity at 10 µM is -3.15%.

In the case of `Cc1nn(C)c2c(NCc3ccccc3F)nc(C3CC3)nc12`, the cytotoxicity at 10 µM is 15.5%. In the case of `CCC(=O)Nc1cc(Cl)ccc1C(=O)N(C)Cc1noc(CC)n1`, the cytotoxicity at 10 µM amounted to 7.1%. In the case of `Cn1nc2c(cc1=O)CN(CCOc1ccccc1C#N)CC2`, the cytotoxicity at 10 µM worked out at 18%. `Cc1noc(C)c1CN(C)C(=O)NC1CCCN(S(C)(=O)=O)C1` (stereo not drawn): the cytotoxicity at 10 µM is -13.9%. As to `CCn1cc(CCC(=O)NCc2csc(C3CC3)n2)c(C)n1`, the cytotoxicity at 10 µM is -8.78%. Then `O=C(NCC(O)c1cccc(F)c1)C1CCN(C2CCCCC2)CC1` (stereo not drawn), with 7.07%; and `CO[C@@H]1CC[C@H]2[C@H]1OCCN2C(=O)c1ccc(C)o1`, with 3.68%.

Regarding `CN(c1ccc(C(N)=O)nn1)C1CCC1`, the cytotoxicity at 10 µM worked out at 9%.

Regarding `Cc1c(CN2C[C@H](O)[C@@H](N3CCOCC3)C2)[nH]c2ccc(F)cc12`, the cytotoxicity at 10 µM is 5.86%. Then `CN(C)CCOCC1CN(Cc2ccsc2)Cc2nnn(C)c21` (stereo not drawn), with 14.1%.

Turning to `CCOC(=O)c1c(NC(=O)CN2CCN(C(C)=O)CC2)sc(C)c1C`, the cytotoxicity at 10 µM was found to be 1.15%.

Take `Cc1cc(C)n(C2=NC(NCCCO)c3c(sc4c3CCCC4)N2)n1` (stereo not drawn): the cytotoxicity at 10 µM turned out to be 14%. In the case of `CCc1nnc2n1CCN(C(=O)C(C)Oc1cccc(C#N)c1)C2` (stereo not drawn), the cytotoxicity at 10 µM amounted to 0.855%. For `Cc1cc(-c2nn(C)c(Cl)c2CN2CCN(C)C(C(=O)O)C2)no1` (stereo not drawn), the cytotoxicity at 10 µM was -0.0938%.

For `CSCC[C@@H](CO)n1ccnc1-c1nccn1C`, the cytotoxicity at 10 µM was -2.84%.

Take `COCC(=O)N1C[C@H]2CNC[C@@]2(C(=O)NCc2c(C)noc2C)C1`: the cytotoxicity at 10 µM amounted to 0.753%. For the compound `CCS(=O)(=O)N1CC[C@H]2CO[C@H](CN(C)C)[C@H]2C1`, the cytotoxicity at 10 µM was -72%. Regarding `CC(=O)N1CCCN(C(=O)c2csc(-c3ccc(C)cc3C)n2)CC1`, the cytotoxicity at 10 µM was determined as 20.8%. Turning to `Cn1cc(S(=O)(=O)Nc2ccc(Cl)cn2)cc1C(N)=O`, the cytotoxicity at 10 µM is -1.7%. `CN(Cc1csc(-c2cccs2)n1)C(=O)CCn1ccc(=O)[nH]c1=O`: the cytotoxicity at 10 µM turned out to be 4.71%. `N[C@@H]1CCN(Cc2cc(-c3ccccc3OC(F)(F)F)no2)C[C@H]1O`: the cytotoxicity at 10 µM turned out to be 2.42%.

As to `CCOc1ccccc1-c1noc(CN2CCN(CCOC)CC2)n1`, the cytotoxicity at 10 µM is -4.9%. Take `O=C(Cc1cccc(F)c1)NCCNCC1CNc2ccnn2C1` (stereo not drawn): the cytotoxicity at 10 µM turned out to be 2.04%. For the compound `CCC(Nc1nc(C(C)C)nc2c1cnn2C)c1ccncc1` (stereo not drawn), the cytotoxicity at 10 µM was -48%.

Consider `CCc1ccc(C2CC(=O)Nc3c2c(=O)n(C)c2ncnn32)cc1` (stereo not drawn), for which the cytotoxicity at 10 µM amounted to 8.16%.

For `COCCN(C(=O)c1cnccn1)c1nc2c(s1)CCc1c-2cnn1C`, the cytotoxicity at 10 µM is -24.3%.

On to `COc1ccnc(NCC2CN(C3CC3)CCO2)n1` (stereo not drawn), for which the cytotoxicity at 10 µM is -7.97%. For `COC(=O)c1ccc(F)c(Cn2nc(C)cc2C)c1`, the cytotoxicity at 10 µM was 4.11%. The same measure for `COc1c(C2CCCN2c2ncnc3sccc23)c(C)nn1C` (stereo not drawn): 21.5%; for `Cc1cc(C(F)F)nn1C(C)C(=O)NCc1ncc[nH]1` (stereo not drawn): 5.46%; for `CSCC(CCO)NC(=O)Nc1ccc(Br)cc1` (stereo not drawn): -12.2%. Then `Cc1noc(OCc2csc(C)n2)n1`, with -2.54%; and `Cc1cc(N2CCOCC(Cc3ccc4[nH]ccc4c3)C2)ncn1` (stereo not drawn), with -3.77%.
